Measurements taken from ChEMBL document CHEMBL4706564 (Eur J Med Chem, 2020).

Experiments:
[1] = cells; assay type: cell-based, Ebolavirus, HEK293T; details: Orthoebolavirus, Mayinga, HEK-293T
[2] = cells; assay type: cell-based, HEK293T; details: Vesicular stomatitis virus, HEK-293T
[3] = (§1) Cytotoxicity against human HEK293T cells incubated for 48 hrs by MTT assay; assay type: cell-based, HEK-293T; details: HEK293T cells
How it was run: (§2)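 HEK293T cells at 10⁵ cells/ml were added to two-fold compound dilutions in 10% DMEM and incubated 48 h at 37 °C, 5% CO2. MTT (5 mg/ml stock in PBS, 1/10 volume) was added for 2 h, and formazan was dissolved in DMSO before reading optical density. Each concentration was run in triplicate. CC50 was the concentration giving 50% cell death, or halving OD versus control.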

[4] = (§3) Cytotoxicity against African green monkey Vero cells assessed as reduction in cell survival incubated for 10 days by neutral red dye based colorimetric analysis; details: chlorocebus sabaeus, Vero cells; time 10 day
How it was run: (§4)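 Confluent Vero monolayers received six concentrations from 3-fold serial dilutions in DMEM of DMSO-dissolved compound, plus medium without virus. After 10 days at 37 °C, 5% CO2, cells were stained with neutral red and read at 490 nm. CC50 came from a 4-parameter fit, with at least 3 analyses per compound.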

[5] = tested on: Marburgvirus; assay: Antiviral activity against MARV Popp infected in African green monkey Vero cells assessed as inhibition of viral infection by measuring reduction in virus-induced cytotoxicity incubated for 10 days by neutral red dye based colorimetric analysis; assay type: functional, organism-based
[6] = tested on: Zaire ebolavirus; assay: Antiviral activity against Zaire ebolavirus infected in African green monkey Vero cells assessed as inhibition of viral infection by measuring […] incubated for 10 days by neutral red dye based colorimetric analysis; assay type: functional, organism-based
[7] = tested on: Influenza A virus; assay: Antiviral activity against Influenza A virus (H1N1); assay type: functional, organism-based
[8] = in vitro; details: human, HEK293T cells
[9] = tested on: HEK-293T; assay: as §1; assay type: cell-based; details: hek-293t, 48 h
How it was run: as §2

[10] = tested on: Vero; assay: as §3; details: chlorocebus sabaeus, vero, 240 h; time 10 day
How it was run: as §4

[11] = Acute toxicity in ICR mouse assessed as animal death at 0.14 to 1.08 g/kg, ig and measured for 7 days; details: in vivo, po, 168 h, dose 0.14-1.08 g/Kg, time 7 day
How it was run: (§5)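 Outbred ICR mice, randomised into groups of 2. Each group got a single oral gavage dose of 1.08, […], 0.27 or 0.14 g/kg, given as a suspension in 10% DMSO in water at 0.1 mL/10 g. Controls received solvent only. Survival was recorded over 7 days.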

[12] = Acute toxicity in ig dosed ICR mouse; assay type: organism-based; details: in vivo, po
How it was run: as §5

[13] = tested on: Ebolavirus; assay: Antiviral activity against VSV-G pseudotyped EBOV infected in human HeLa cells; assay type: functional, organism-based; details: Orthoebolavirus
[14] = tested on: Marburgvirus; assay: Antiviral activity against VSV-G pseudotyped MARV infected in human HeLa cells; assay type: functional, organism-based; details: Orthomarburgvirus
[15] = tested on: Ebolavirus; assay: Antiviral activity against eGFP-positive VSV-G pseudotyped EBOV infected in human U2OS cells assessed as reduction in virus entry cells pre-incubed with compound for 1 hr followed by viral infection and measured after 12 to 14 hrs by fluorescence microscopic analysis; assay type: functional, organism-based; details: Orthoebolavirus

CN1CCN(CCC(=O)O[C@@H]2C[C@@H]3CC[C@@]2(C)C3(C)C)CC1
IC50 [1]: 0.3 µM
IC50 [2]: 173 µM
CC50 at 48 h [3]: 282 µM
CC50 at 240 h [4]: 61.4 µM
IC50 ([5]; vero): Not Active
IC50 ([6]; vero): Not Active
IC50 [7]: 1.9 µM
selectivity ratio [8]: 870

CC1(C)[C@H]2CC[C@]1(C)[C@H](OC(=O)CCN1CCCCC1)C2
IC50 [2]: 93 µM
CC50 [9]: 290 µM
CC50 at 240 h [4]: 443 µM
IC50 ([5]; vero, read-out: IC50): 3.7 µM
IC50 ([6]; vero, read-out: IC50): 47.5 µM
IC50 [7]: 7.8 µM

CC1(C)[C@H]2CC[C@]1(C)[C@H](OC(=O)CCN1CCCCC1)C2.Cl
CC50 [9]: 87 µM
CC50 [10]: 279 µM
IC50 ([5]; vero, read-out: IC50): 18.1 µM
IC50 ([6]; vero, read-out: IC50): 9.1 µM
Activity [11]: Non-Toxic
LD50 [12]: > 1000 mg/kg

CC1CCN(CCC(=O)O[C@@H]2C[C@@H]3CC[C@@]2(C)C3(C)C)CC1 [listing 1 of 2 here]
CC50 [9]: 69.8 µM
CC50 [10]: 144 µM
IC50 ([5]; vero, read-out: IC50): 5.7 µM
IC50 ([6]; vero, read-out: IC50): 64.7 µM

O=[N+]([O-])c1cc(S(=O)(=O)NCCN2CCOCC2)ccc1Sc1nnnn1-c1ccccc1
IC50 [13]: 1.9 µM
IC50 [14]: 12.9 µM

CC1CCN(CCC(=O)O[C@@H]2C[C@@H]3CC[C@@]2(C)C3(C)C)CC1 [listing 2 of 2 here]
IC50 [1]: 0.3 µM
CC50 [9]: 280 µM
CC50 [10]: 69.3 µM
IC50 ([5]; vero, read-out: IC50): 2.2 µM
IC50 ([6]; Zaire ebolavirus, Vero, 240 h, read-out: IC50): 54.3 µM
IC50 [7]: 15.3 µM

CC1(C)[C@H]2CC[C@]1(C)[C@H](OC(=O)CN1CCCCC1)C2
IC50 [1]: 15.7 µM
IC50 [2]: 122 µM
CC50 at 48 h [3]: 141 µM
selectivity ratio [8]: 9

CC1(C)[C@@H]2CC[C@@]1(C)/C(=N/CCO)C2
IC50 [7]: 5.1 µM

CCN1CCN(CCC(=O)O[C@@H]2C[C@@H]3CC[C@@]2(C)C3(C)C)CC1
IC50 [1]: 1.6 µM
IC50 [2]: 80.5 µM
CC50 at 48 h [3]: 264 µM
CC50 at 240 h [4]: 19.2 µM
IC50 ([5]; Orthomarburgvirus, Popp, Vero, 240 h, read-out: IC50): 17.8 µM
IC50 ([6]; vero): Not Active

CC1(C)[C@H]2CC[C@]1(C)[C@H](OC(=O)CCN1CCOCC1)C2
IC50 [1]: 8.5 µM
IC50 [2]: 320 µM
CC50 at 48 h [3]: 305 µM
CC50 at 240 h [4]: 122 µM
IC50 ([5]; vero): Not Active
IC50 ([6]; vero): Not Active
IC50 [7]: 12.2 µM
selectivity ratio [8]: 36

CN1CCN(CCCC(=O)N[C@@H]2C[C@H]3CC[C@]2(C)C3(C)C)CC1
IC50 [1]: 2.5 µM
IC50 [2]: 475 µM
CC50 at 48 h [3]: 475 µM
selectivity ratio [8]: 191

CCN1CCN(CCCC(=O)N[C@@H]2C[C@H]3CC[C@]2(C)C3(C)C)CC1
IC50 [1]: 2.1 µM
IC50 [2]: 268 µM
CC50 at 48 h [3]: 268 µM
selectivity ratio [8]: 129

CC1(C)[C@H]2CC[C@]1(C)[C@H](OC(=O)CN1CCN(Cc3ccccc3)CC1)C2
IC50 [1]: 1.3 µM
IC50 [2]: 39.8 µM
CC50 at 48 h [3]: 59.4 µM
selectivity ratio [8]: 44

CCCNC(=O)[C@@H]1O[C@H]1C(=O)N[C@@H](Cc1ccc(C)cc1)C(=O)N[C@H](C(=O)N1CCN(Cc2ccccc2)CC1)c1ccccc1
IC50 [15]: 0.07 µM

CCN1CCN(CC(=O)O[C@@H]2C[C@@H]3CC[C@@]2(C)C3(C)C)CC1
IC50 [1]: 1.6 µM
IC50 [2]: 264 µM
CC50 at 48 h [3]: 130 µM
selectivity ratio [8]: 80

N#Cc1c(NCCN)nc(-c2ccccc2)c2c1CCCC2
IC50 [13]: 24.4 µM
IC50 [14]: 6.2 µM

CN1CCN(CC(=O)N[C@@H]2C[C@H]3CC[C@]2(C)C3(C)C)CC1
IC50 [1]: 13.3 µM
IC50 [2]: 853 µM
CC50 at 48 h [3]: 853 µM
selectivity ratio [8]: 64

CC1(C)[C@H]2CC[C@]1(C)[C@H](OC(=O)CCN1CCCCCC1)C2
IC50 [1]: 5.1 µM
IC50 [2]: 191 µM
CC50 at 48 h [3]: 182 µM
selectivity ratio [8]: 36

CCN1CCN(CC(=O)N[C@@H]2C[C@H]3CC[C@]2(C)C3(C)C)CC1
IC50 [1]: 8.5 µM
IC50 [2]: 660 µM
CC50 at 48 h [3]: 660 µM
selectivity ratio [8]: 78
